# According to ChEMBL document CHEMBL1124605, “Synthesis and anthelmintic activity of a series of pyrazino[2,1-a][2]benzazepine derivatives” (1989):
# System: Taenia crassiceps
# Experiment: 1 Minimum inhibitory concentration to prevent all movement of cysts and evaginated scoleces of in vitro Taenia crassiceps screen after 48 h
# Format: functional
# Method in brief: (§1)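 Taenia crassiceps cysts taken from mice, pepsin-treated (0.05% in HCl, pH 2.0, 5 min, 37 °C) and washed three times in Hank's balanced salt solution. Compound added as a methylcellulose suspension (final 10 μg/mL) in CMRL 1066-based medium with fetal calf serum, glucose, taurocholate, yeast extract, HEPES and antibiotics, at 37 °C. Invaginated and evaginated cysts scored at 24 and 48 h. Actives titrated for MIC.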
row,Structure (SMILES),MIC [µg/mL]
1,"O=C(C1CCCCC1)N1CC(=O)N2CCCc3ccccc3C2C1 (single isomer, unassigned; (-)) [EPSIPRANTEL]",< 0.1

# System: Taenia crassiceps
# Experiment: Minimum inhibitory concentration to prevent all movement of cysts and evaginated scoleces of in vitro Taenia crassiceps screen after 48 h
# Format: functional
# Method in brief: as §1
row,Structure (SMILES),MIC [µg/mL]
1,Cc1ccc(C(=O)N2CC(=O)N3CCCc4ccccc4C3C2)cc1 (stereo unspecified),≤ 10
2,CC(=O)N1CC(=O)N2CCCc3ccccc3C2C1 (stereo unspecified),> 10
3,O=C(c1ccc(F)cc1)N1CC(=O)N2CCCc3ccccc3C2C1 (stereo unspecified),> 10
4,O=C(c1ccc([N+](=O)[O-])cc1)N1CC(=O)N2CCCc3ccccc3C2C1 (stereo unspecified),> 10
5,CN(C)c1ccc(C(=O)N2CC(=O)N3CCCc4ccccc4C3C2)cc1 (stereo unspecified),> 10
6,CC(C)C(=O)N1CC(=O)N2CCCc3ccccc3C2C1 (stereo unspecified),> 10
7,O=C(C1CCCCC1)N1CC(=S)N2CCCc3ccccc3C2C1 (stereo unspecified),> 10
8,Nc1cccc(C(=O)N2CC(=O)N3CCCc4ccccc4C3C2)c1 (stereo unspecified),> 10
9,O=C(C1CCOCC1)N1CC(=O)N2CCCc3ccccc3C2C1 (stereo unspecified),> 10
10,O=C(C1CCC1)N1CC(=O)N2CCCc3ccccc3C2C1 (stereo unspecified),> 10
11,O=C(C1CCCCCC1)N1CC(=O)N2CCCc3ccccc3C2C1 (stereo unspecified),> 10
12,O=C(c1cccc(Cl)c1)N1CC(=O)N2CCCc3ccccc3C2C1 (stereo unspecified),> 10
13,O=C(c1cccc([N+](=O)[O-])c1)N1CC(=O)N2CCCc3ccccc3C2C1 (stereo unspecified),≤ 10
14,O=C(c1cccnc1)N1CC(=O)N2CCCc3ccccc3C2C1 (stereo unspecified),> 10
15,Cc1ccccc1C(=O)N1CC(=O)N2CCCc3ccccc3C2C1 (stereo unspecified),> 10
16,Cl.O=C(C1CCCCC1)N1CCN2CCCc3ccccc3C2C1 (stereo unspecified),> 10
17,O=C(c1ccc(Cl)cc1)N1CC(=O)N2CCCc3ccccc3C2C1 (stereo unspecified),> 10
18,Cc1cccc(C(=O)N2CC(=O)N3CCCc4ccccc4C3C2)c1 (stereo unspecified),> 10
19,COc1ccc(C(=O)N2CC(=O)N3CCCc4ccccc4C3C2)cc1 (stereo unspecified),> 10
20,CCCCCC(=O)N1CC(=O)N2CCCc3ccccc3C2C1 (stereo unspecified),> 10
21,COc1cc2c(cc1OC)C1CN(C(=O)C3CCCCC3)CC(=O)N1CCC2 (stereo unspecified),> 10
22,O=C(c1ccc(O)cc1)N1CC(=O)N2CCCc3ccccc3C2C1 (stereo unspecified),> 10
23,O=C(C1CCCCC1)N1CC(=O)N2CCSc3ccccc3C2C1 (stereo unspecified),> 10
24,O=C(C1CCCCC1)N1CC(=O)N2CCCc3ccccc3C2C1 (stereo unspecified) [EPSIPRANTEL],≤ 0.1
25,O=C(C1CCCCC1)N1CC(=O)N2CCc3ccccc3C2C1 (stereo unspecified) [PRAZIQUANTEL],≤ 0.1
